How the values were obtained:
[1] = tested on: progressive glioblastoma multiforme; settings: adults, therapy initiated at 45mg; cited from earlier work
[2] = tested on: Plasma VEGF, bFGF, endostatin and IL8 and urine MMPs; assay: Pharmacodynamic biomarkers in plasma and urine; assay type: in vivo, human; settings: baseline vs day 7–14 of cycle 1, or baseline vs end of cycle 2
Method in brief: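 Plasma VEGF, bFGF, endostatin and IL8 and urine MMPs were measured by human immunoassays before course 1, once on days 7–14 of course 1, at each MRI scan, and at discontinuation or completion. The fold change was calculated as the later-timepoint value divided by the earlier-timepoint value.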

[3] = Phase I dose escalation; assay type: in vivo
[4] = pediatric MTD of 12mg/m^2/day; cited from earlier work

In the case of `COc1cc2c(Oc3ccc4[nH]c(C)cc4c3F)ncnc2cc1OCCCN1CCCC1` [cediranib, Cediranib], the 6-month progression-free survival [1] is given as 26%, the “radiographic response, patients” value [1] is given as 57% and the “changes in MMP-9, MMP-9 Dimers or MMP-9/NGAL” value [2] is given as “No significant changes”. The MTD ([3]; Stratum II (patients receiving EIACD), maximum dose tested 20mg/m^2/d) was “not achieved”, the DLTs identified ([3]; human, in vivo) was 8 and the “median AUC(0-inf)” value [4] was 0.9 µg·h/mL. The “median Cmax” value [4] was 0.067 µg/mL.
